Bioassay records: PubChem BioAssay, several laboratories
In the library only some 1.5% were active in any assay of this set; here they are far more common.
Casp6 inh: human caspase-6 inhibitors, primary screen, biochemical, VEID-R110 fluorescence, single point, set 2 | P55212 | purified caspase-6, Z-VEID-R110 cleavage fluorescence | inhibition, % at 12.5 µM | 0.53% of 350,000 active;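 active = mean inhibition across replicates at least about 35%, with every replicate also reaching that limit, limit read from the data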
Target sequence (P55212 24-179 limits assumed): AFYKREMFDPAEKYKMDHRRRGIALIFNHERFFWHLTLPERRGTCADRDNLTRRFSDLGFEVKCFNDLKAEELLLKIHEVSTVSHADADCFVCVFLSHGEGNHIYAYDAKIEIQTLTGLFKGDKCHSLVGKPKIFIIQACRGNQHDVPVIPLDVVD
Target sequence (P55212 194-293 limits assumed): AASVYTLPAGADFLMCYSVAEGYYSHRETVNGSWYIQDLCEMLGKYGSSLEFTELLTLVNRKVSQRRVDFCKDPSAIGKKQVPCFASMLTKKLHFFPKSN
DNMT1 block: human DNMT1 methyltransferase inhibitors, primary screen, biochemical, molecular beacon, fluorescence, HinP1I cleavage, uHTS; DNA (cytosine-5)-methyltransferase 1 (Homo sapiens), P26358; inhibition (reported as % activation of signal), % at 10 µM; 0.83% of 360,000 active
NS3 helicase inh: inhibitors of HCV NS3 helicase, primary screen, biochemical, Cy5 molecular beacon fluorescence; NS3 helicase DNA unwinding; inhibition, % at 10.9 µM; 0.56% of 290,000 active;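 active = inhibition above the mean of all tested compounds plus 3 SD, set per campaign, cut at about 35% in these data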
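Assay system: hepatitis C virus NS3 helicase domain fragment enzyme. Also added: annealed dual-labelled DNA beacon duplex, ATP-started. Timing: 1 h reaction at 25 °C, ATP-initiated. Technique: Cy5 fluorescence at 0 and 60 min, beacon hairpin quenching. Evaluation: % inhibition of unwinding. Replication: one well per compound.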
NSD2 HMT inh: NSD2 histone methyltransferase inhibitors, primary screen, biochemical, AlphaScreen, single concentration, set 2 | Histone-lysine N-methyltransferase NSD2 (Homo sapiens), O96028 | NSD2 peptide methylation, 120 min | inhibition, % at 12.5 µM | 0.54% of 310,000 active
NS3 helicase cf: HCV NS3 helicase inhibitors, retest, confirmation, biochemical, Cy5 molecular beacon fluorescence, triplicate; inhibition, % at 10.9 µM; shares compounds with NS3 helicase inh; AID 1943, 2009; 31% of 1,600 active; NS3 helicase DNA unwinding;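 active = inhibition above the mean of all tested compounds plus 3 SD, cutoff set per campaign, cut at about 36% in these data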
FID counter trip: compounds displacing fluorescent DNA intercalator, artefact control for HCV NS3 helicase inhibitor project, biochemical, FID fluorescence, triplicate; AID 1945, 2009; DNA fluorescent intercalator displacement; inhibition, % at 7.9 µM; shares compounds with NS3 helicase inh; 4% of 1,600 active; in the data active = inhibition above about 37%;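 also: higher means more displacement of ethidium bromide from the DNA hairpin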
FID counter DR: compounds displacing fluorescent intercalator from DNA, dose response, counter-screen for HCV NS3 helicase inhibitor project, biochemical, fluorescence; shares compounds with NS3 helicase inh; fluorescent intercalator displacement from DNA; IC50, µM; 120 tested, under 10 active; call rule not given here
A number is an active result; . = inactive; / = no result shown. Rule as the data show it, unless noted: active = inhibition above about 50%; inactive = the rest.

SMILES	Casp6 inh	DNMT1 block	NS3 helicase inh	NSD2 HMT inh	NS3 helicase cf	FID counter trip	others
O=C1OC(c2ccc(F)cc2)=C/C1=C\c1ccc([N+](=O)[O-])o1	/	/	45	/	42	.
NS(=O)(=O)c1ccc(N=Nc2c(O)c(C(=O)O)cc3ccccc23)cc1	.	.	.	.	/	/
C[C@@H]1CCCCO[C@@H](CN(C)S(=O)(=O)c2ccccc2)[C@@H](C)CN([C@@H](C)CO)C(=O)c2cc(NC(=O)Nc3ccc(C(F)(F)F)cc3)ccc2O1	.	/	/	/	/	/
O=C(NNC(=O)c1ccc(Cl)cc1Cl)c1csc(-c2cccnc2)n1	.	.	.	.	/	/
O=C1Nc2ccccc2N2CCCC12 (stereo not drawn)	/	/	.	/	/	/
C[C@H](CO)N1C[C@H](C)[C@H](CN(C)Cc2cccnc2)OCc2cnnn2CCCC1=O	.	/	/	/	/	/
COc1cc(/C=C(\C#N)C(=O)Nc2ccc(C(=O)O)cc2)ccc1OC(=O)c1cccc(F)c1	.	.	47	.	63	.
O=C(NNC1CC(=O)N(c2ccccc2)C1=O)c1ccccc1Cl (stereo not drawn)	.	.	.	.	/	/
Cc1ccccc1-n1c(C)cc(/C=C2/C(=N)N3C(c4ccccc4)=CSC3=NC2=O)c1C	.	.	39.8	.	.	.
CCC(=O)N1C[C@@H](C)[C@@H](OC)CN(C)C(=O)c2cc(NC(=O)C3CCOCC3)ccc2OC[C@H]1C	.	/	/	/	/	/
Cc1ccc(CNC(=O)c2c(-c3ccccc3Cl)noc2C)cc1	.	.	.	.	/	/
CCc1ccccc1OCC(=O)NC1CCCC1	/	.	49.5	.	.	.
COc1cccc(/C=C2/C(=O)NN(c3ccc(F)cc3)C2=O)c1	.	.	48.0	.	.	.
Cc1ccccc1C(=O)Nc1ccc(N2CCCC2)cc1	.	.	.	.	/	/
CCOC(=O)CC(=O)CSc1nc(-c2ccc3c(c2)OCO3)cc(C(F)(F)F)c1C#N	.	.	37	.	.	.
Cc1ccc(NC(=O)C2CCN(S(=O)(=O)c3ccc4c(c3)NC(=O)C(C)S4)CC2)c(Cl)c1 (stereo not drawn)	.	.	.	.	/	/
Cc1ccc(-n2nc3ccc(N)cc3n2)cc1C	.	.	70	.	.	.
CCOC(=O)CC(=O)CSc1nc2c(c(-c3cccs3)c1C#N)CCC2	/	.	40.6	.	.	.
COC(=O)c1c(NC(=O)C2CC2)sc2c1CCN(C(C)=O)C2	.	.	.	/	/	/
CC(=O)OCCCNc1cc(SCc2ccco2)c2nonc2c1[N+](=O)[O-]	/	.	41	.	.	.
O=C(O)c1ccc(Cl)c2c1C1C=CCC1C(c1ccccn1)N2 (stereo not drawn)	/	/	62.6	/	75.2	.
CCC(=O)N1CC2(C1)[C@H](c1ccc(-c3ccccc3)cc1)[C@@H](CO)N2C(C)=O	.	/	/	/	/	/
CC1=NN(c2ccccc2)C(=O)/C1=C/C=C/C=C/N(C)C	/	.	39	.	.	.
CCn1cc(C(=O)O)c(=O)c2cc(F)c(N3CCN(C(=S)NC(=O)c4ccccc4Br)CC3)cc21	36	.	50	.	.	.
CCCNC(=O)[C@H]1[C@H](CO)[C@H]2Cn3c(ccc(C4=CCCC4)c3=O)[C@@H]1N2CCC(F)(F)F	.	/	/	/	/	/
SMILES	Casp6 inh	DNMT1 block	NS3 helicase inh	NSD2 HMT inh	NS3 helicase cf	FID counter trip	others
C[C@H](CO)N1C[C@H](C)[C@@H](CN(C)Cc2ccccc2)OCCCC[C@H](C)Oc2ccc(NC(=O)C3CCCCC3)cc2C1=O	.	/	/	/	/	/
Cc1nc2ccccn2c1C(=O)N/N=C/c1ccc2c(c1)OCO2	/	.	40	.	.	.
Cc1noc(C)c1S(=O)(=O)N(C)C[C@H]1OCCCC[C@@H](C)Oc2ccc(NC(=O)NC3CCCCC3)cc2C(=O)N([C@H](C)CO)C[C@@H]1C	.	/	/	/	/	/
Cc1ccc(NC(=O)CCS(=O)(=O)c2cccc3nonc23)cc1Cl	.	.	42	.	.	.
O=C(CCCCC(=O)NCCc1ccccc1)NCCc1ccccc1	.	.	.	.	/	/
Cc1cc2oc(=O)cc(CN3CCCCC3C)c2cc1C (stereo not drawn)	.	.	36	.	.	.
O=C(CCCSc1ccccc1)Nc1nc(-c2ccco2)c(-c2ccco2)s1	.	.	92	.	69	.	FID counter DR=.
COC(=O)[C@H]1[C@H](CO)[C@H]2Cn3c(cccc3=O)[C@H]2N1CC1CCCCC1	.	/	/	/	/	/
CCN1CCc2nc3ccccc3c(C(=O)Nc3ccc(F)cc3)c2C1	.	.	.	.	/	/
O=C(O)c1sc(C(=O)O)c(-c2ccccc2)c1-c1ccccc1	.	.	/	.	/	/
COCC(=O)N1[C@H](C#N)[C@@H](c2ccccc2-c2ccccc2F)[C@H]1CO	.	/	/	/	/	/
O=C(NNc1nc2ccccc2s1)c1ccccc1F	.	.	50.9	.	.	.
COc1ccc(C(=O)[C@H]2[C@H]3C(=O)N(c4ccc(C)cc4)C(=O)[C@H]3C3C=CC=NN32)cc1 (stereo partly drawn)	.	.	59.9	.	.	.
Oc1ccc(N=Nc2cccc(C(F)(F)F)c2)cc1C=Nc1ccc(N2CCOCC2)cc1	/	.	45	.	.	39
Cc1[nH]n(-c2ccccc2)c(=O)c1C(c1ccccc1[N+](=O)[O-])C(C#N)C#N (stereo not drawn)	.	.	.	.	/	/
Cc1c(C(=O)O)[nH]c2c1C(=O)CC(c1ccc(C(C)(C)C)cc1)C2 (stereo not drawn)	.	.	49	.	.	.
CC(C)CNC(=O)COC(=O)c1c2c(nc3ccccc13)/C(=C/c1cccs1)CC2	/	.	74	.	.	.
CC1=C(C)Cc2c(OC(=O)c3ccccc3)ccc(OC(=O)c3ccccc3)c2C1	/	/	.	/	.	.
Cc1cccc(NC(=O)c2ccccc2OCC(=O)N2CCCC2)c1C	/	/	40.2	/	.	.
O=C(CC1CC1)Nc1ccc2c(c1)[C@@H]1C[C@H](CC(=O)NC3CCCCC3)O[C@H](CO)[C@@H]1O2	.	/	/	/	/	/
